Source: ChEMBL document CHEMBL2046333, “Antiprotozoal and antimicrobial compounds from the plant pathogen Septoria pistaciarum” (J Nat Prod, 2012)
In brackets after ≈: the same amount, converted by molar mass. Activity calls are given as the source filed them. No cut-off for these calls is given here.

Assays:
Leishmania donovani = assay: Antileishmanial activity against Leishmania donovani promastigotes; assay type: functional, organism-based
Procedure, shortened: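 Compounds were tested in vitro on cultured L. donovani promastigotes, with pentamidine and amphotericin B as standard controls. IC50 and IC90 (50% and 90% growth inhibition) were computed from growth-inhibition curves.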

Plasmodium falciparum [1] = assay: Antimalarial activity against chloroquine-sensitive Plasmodium falciparum D6 infected in RBC assessed as parasite LDH activity after 72 hrs; assay type: functional, organism-based; conditions: D6, 72 h
Vero = assay: Cytotoxicity against african green monkey Vero cells; assay type: cell-based, Chlorocebus sabaeus
Procedure, shortened: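 Mammalian cells (Vero, LLC-PK11, SK-MEL, KB, BT-549, SK-OV-3) exposed to compound; viable cells counted by Neutral Red dye uptake; IC50 taken from dose-response curves.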

Plasmodium falciparum [2] = assay: Antimalarial activity against chloroquine-resistant Plasmodium falciparum W2 infected in RBC assessed as parasite LDH activity after 72 hrs; assay type: functional, organism-based; conditions: W2, 72 h
KB = assay: Cytotoxicity against human KB cells assessed as viable cells by neutral red dye method; assay type: functional, cell-based
SK-OV-3 = assay: Cytotoxicity against human SKOV3 cells assessed as viable cells by neutral red dye method; assay type: functional, cell-based
[3] = Selectivity index, ratio of IC50 for african green monkey Vero cells to IC50 for chloroquine-sensitive Plasmodium falciparum D6; assay type: toxicity, cell-based; conditions: read-out: Ratio IC50
Procedure, shortened: (§1)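 Selectivity index is the IC50 for Vero-cell cytotoxicity (Neutral Red viability) divided by the IC50 against P. falciparum D6 or W2 (from dose-response curves).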

Lactuca sativa [4] = assay: Phytotoxic activity against Lactuca sativa cv. L. at 1.73 mM; assay type: functional, organism-based
Procedure, shortened: (§2)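 Compound (1 mg) dissolved in 100 μL acetone; 20 μL spotted on filter paper, air-dried 30 min. Paper placed in well, 200 μL water added. Bentgrass (Agrostis stolonifera) or lettuce (Lactuca sativa cv. L., Iceberg) seeds used. Solvent controls treated identically. Growth scored visually from 0 (no effect) to 5 (no growth).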

SK-MEL = assay: Cytotoxicity against human SK-MEL cells assessed as viable cells by neutral red dye method; assay type: functional, cell-based
[5] = Selectivity index, ratio of IC50 for african green monkey Vero cells to IC50 for chloroquine-resistant Plasmodium falciparum W2; assay type: toxicity, cell-based; conditions: read-out: Ratio IC50; procedure, shortened: as §1
Agrostis stolonifera [6] = assay: Phytotoxic activity against Agrostis stolonifera at 1.73 mM; assay type: functional, organism-based; procedure, shortened: as §2
[7] = Cytotoxicity against pig LLC-PK11 cells assessed as viable cells by neutral red dye method; assay type: cell-based; conditions: Sus scrofa
BT-549 = assay: Cytotoxicity against human BT549 cells assessed as viable cells by neutral red dye method; assay type: functional, cell-based
Agrostis stolonifera [8] = assay: Phytotoxic activity against Agrostis stolonifera at 1.87 mM; assay type: functional, organism-based
Procedure, shortened: (§3)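 Seeds were bentgrass (Agrostis stolonifera) and lettuce (cv. Iceberg), in multiwell plates. Compound was dissolved at 1 mg per 100 μL acetone, and a 20 μL aliquot was dried onto filter paper for 30 min under airflow. Water was then added. Acetone solvent controls were handled identically. Growth was scored visually from 0 (no effect) to 5 (no growth).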

Staphylococcus aureus [9] = assay: Antimicrobial activity against methicillin-sensitive Staphylococcus aureus ATCC 29213 by CLSI M7-A5 method; assay type: functional
Staphylococcus aureus [10] = assay: Antimicrobial activity against methicillin-resistant Staphylococcus aureus ATCC 33591 by CLSI M7-A5 method; assay type: functional
Lactuca sativa [11] = assay: Phytotoxic activity against Lactuca sativa cv. L. at 1.87 mM; assay type: functional, organism-based; procedure, shortened: as §3
Agrostis stolonifera [12] = assay: Phytotoxic activity against Agrostis stolonifera at 1.62 mM; assay type: functional, organism-based; procedure, shortened: as §2
Lactuca sativa [13] = assay: Phytotoxic activity against Lactuca sativa cv. L. at 1.62 mM; assay type: functional, organism-based; procedure, shortened: as §2
Aspergillus fumigatus = assay: Antifungal activity against Aspergillus fumigatus ATCC 90906 by broth dilution method; assay type: functional, organism-based
Procedure, shortened: (§4)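 Broth dilution run as a modified CLSI susceptibility method. Amphotericin B was included as the antifungal drug control in each assay.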

Nakaseomyces glabratus = assay: Antifungal activity against Candida glabrata ATCC 90030 by broth dilution method; assay type: functional, organism-based; procedure, shortened: as §4
Pichia kudriavzevii = assay: Antifungal activity against Candida krusei ATCC 6258 by broth dilution method; assay type: functional, organism-based; procedure, shortened: as §4
Cryptococcus neoformans = assay: Antifungal activity against Cryptococcus neoformans ATCC 90113 by broth dilution method; assay type: functional, organism-based; procedure, shortened: as §4
Candida albicans = assay: Antifungal activity against Candida albicans ATCC 90028 by broth dilution method; assay type: functional, organism-based; procedure, shortened: as §4
[14] = Chlorocebus sabaeus, Vero, read-out: IC50

SMILES | IC50 (Leishmania donovani) [µM] | IC90 (Leishmania donovani) [µM] | IC50 (Plasmodium falciparum [1]) [µM] | IC50 (Vero; vero) | IC50 (Plasmodium falciparum [2]) [µM] | IC50 (KB) [µM] | IC50 (SK-OV-3) [µM] | selectivity ratio [3] | IC50 (SK-MEL) [µM] | selectivity ratio [5] | IC50 (Vero; [14]) [µM] | IC50 [7] [µM] | IC50 (BT-549) [µM] | other results
C[C@@H]1[C@H](O)[C@@H](C)/C=C/C=C/C=C/C=C/C=C/C=C/C=C/[C@H](O[C@@H]2O[C@H](C)[C@@H](O)[C@H](N)[C@@H]2O)C[C@@H]2O[C@](O)(C[C@@H](O)C[C@@H](O)[C@H](O)CC[C@@H](O)C[C@@H](O)CC(=O)O[C@H]1C)C[C@H](O)[C@H]2C(=O)O [AMPHOTERICIN B] | 0.18 | 0.38 |  |  |  |  |  |  |  |  |  |  |  | 
C[C@@H]1CC[C@H]2[C@@H](C)C(=O)O[C@@H]3O[C@@]4(C)CC[C@@H]1[C@]32OO4 [ARTEMISININ] |  |  | 0.02 | Non-toxic |  |  |  |  |  |  |  |  |  | 
COc1c(C[C@@H](C)OC(C)=O)c2c3c(C[C@@H](C)O)c(OC)c(=O)c4c(O)cc5c(c6c(cc(O)c(c1=O)c62)OCO5)c43 | 1.7 |  | 2.78 |  | 3.12 | 8.5 | 4 | 1.9 | 3.8 | 1.7 | 5.21 | 10.1 | 8.6 | Activity (Lactuca sativa [4]): Active; Activity (Agrostis stolonifera [6]): Active
CCN(CC)CCCC(C)Nc1ccnc2cc(Cl)ccc12 (configuration not stated) [CHLOROQUINE] |  |  |  | Non-toxic |  |  |  |  |  |  |  |  |  | 
COc1c(C[C@@H](C)O)c2c3c(C[C@@H](C)O)c(OC)c(=O)c4c(O)cc5c(c6c(cc(O)c(c1=O)c62)OCO5)c43 | 1.14 | 2.81 | 1.08 |  | 1.62 | 7.1 | 3.7 | 4.8 | 3.6 | 3.2 | 5.24 | 3.9 | 10.8 | Activity (Agrostis stolonifera [8]): Active; MIC (Staphylococcus aureus [9]): 4.7 µM (≈ 2.51 µg/mL); MIC (Staphylococcus aureus [10]): 9.4 µM (≈ 5.02 µg/mL); Activity (Lactuca sativa [11]): Active
COc1c(C[C@@H](C)OC(C)=O)c2c3c(C[C@@H](C)OC(C)=O)c(OC)c(=O)c4c(O)cc5c(c6c(cc(O)c(c1=O)c62)OCO5)c43 | 3.1 | 9.7 | 2.75 |  | 1.94 | 8.7 | 4.8 | 1.6 | 4.9 | 2.3 | 4.53 | 9.4 | 8.7 | Activity (Agrostis stolonifera [12]): Active; Activity (Lactuca sativa [13]): Active
N=C(N)c1ccc(OCCCCCOc2ccc(C(=N)N)cc2)cc1 [PENTAMIDINE] | 2.9 | 5.58 |  |  |  |  |  |  |  |  |  |  |  | 
CC[C@@H](C)[C@H]1O[C@@H](c2c(O)c(-c3ccccc3)cn(O)c2=O)[C@H](C)C[C@@H]1C [SEPTORIAMYCIN A] | 0.11 | 0.29 |  |  |  |  |  |  |  |  |  |  |  | Activity (Aspergillus fumigatus): Active; Activity (Nakaseomyces glabratus): Active; Activity (Pichia kudriavzevii): Active; Activity (Cryptococcus neoformans): Active; Activity (Candida albicans): Active
CC[C@@H](C)[C@H]1O[C@@H](c2c(OC)c(-c3ccccc3)c[n+]([O-])c2OC)[C@H](C)C[C@@H]1C |  |  | 6.76 | Non-toxic | 6.51 |  |  | > 1.1 |  | > 1.2 |  |  |  | 
